From ChEMBL document CHEMBL2151003, “Synthesis and antitumor activity of ring A modified glycyrrhetinic acid derivatives” (Eur J Med Chem, 2011) come the findings set out here.

Active and inactive are the calls of the source. The calls are words filed in the database; no cut-off is given here.

The nature of experiment [1]: Cytotoxicity against human A253 cells after 96 hrs by SRB assay. Type of experiment: functional, cell-based. In outline:
(§1)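 Monolayer cultures in RPMI 1640 with 10% heat-inactivated FBS and penicillin/streptomycin, 37 °C, 5% CO2. Exponentially growing cells were seeded, then treated 24 h later with serial dilutions (0–30 µM; DMSO or DMF ≤0.5% final) for 96 h. Cells were fixed with 10% TCA at 4 °C, stained with 0.4% SRB and solubilized in 10 mM Tris base; A570 was read. IC50 came from semi-log dose–response curves, ≥3 independent experiments.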
In general terms: The SRB assay estimates cell density from bound dye.

Another experiment deals with SW-1736. Description: Cytotoxicity against human SW1736 cells after 96 hrs by SRB assay. The format is functional, cell-based. An outline of the steps:
as §1

Experiment [2] has as its system A549. Description: Induction of apoptosis in human A549 cells assessed as apoptotic effect at 20 uM after 24 to 48 hrs by trypan blue cell counting analysis. The format is functional. An outline of the steps: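 A549 cells (approx. 500,000 per flask) were grown 24 h, then given compound-containing medium for about 24–48 h. Collected cells were pelleted, washed in PBS and mixed 1:1 with 0.4% trypan blue in PBS, pH 7.2. An automated counter distinguished cells with intact and with damaged membranes. Results are % apoptosis ± standard error, 6 experiments each.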

Experiment [3] has as its system A549. Description: Induction of apoptosis in human A549 cells assessed as appearance of green fluorescent cells at 20 uM after 24 to 48 hrs by acridine orange/ethidium bromide staining based fluorescence microscopy. The format is functional, cell-based. In outline: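 Approx. 500,000 A549 cells per flask were grown 24 h, then exposed to compound-containing medium for 24–48 h. Cells from the supernatant were pelleted, washed and resuspended in PBS, mixed with AO/EB and examined by fluorescence microscopy. Green fluorescence was scored as apoptotic and red nuclei as necrotic; the read-out is qualitative.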

The next experiment concerns MCF7. The experiment is described as follows: Cytotoxicity against human MCF7 cells after 96 hrs by SRB assay. Type of experiment: functional, cell-based. In outline:
as §1

In another experiment the test system is A2780. Description: Cytotoxicity against human A2780 cells after 96 hrs by SRB assay. Type of experiment: functional, cell-based. An outline of the steps: as §1
Another experiment has as its system DLD-1. The experiment is described as follows: Cytotoxicity against human DLD1 cells after 96 hrs by SRB assay. The format is functional, cell-based. An outline of the steps:
as §1

A further experiment relates to 8505C. Description: Cytotoxicity against human 8505C cells after 96 hrs by SRB assay. The format is functional, cell-based. An outline of the steps: as §1
In experiment [4] the test system is A549. The experiment is described as follows: Cytotoxicity against human A549 cells after 96 hrs by SRB assay. Type of experiment: functional, cell-based. In outline: as §1
Experiment [5] in a line: Cytotoxicity against human Lipo cells after 96 hrs by SRB assay. Type of experiment: functional, cell-based. In outline:
as §1

Experiment [6] is described as follows: Cytotoxicity against human 518A2 cells after 96 hrs by SRB assay. Type of experiment: functional, cell-based. In outline: as §1
The subject of the next experiment is HT-29. Description: Cytotoxicity against human HT-29 cells after 96 hrs by SRB assay. Type of experiment: functional, cell-based. In outline:
as §1

In another experiment the test system is HCT-116. Description: Cytotoxicity against human HCT116 cells after 96 hrs by SRB assay. The format is functional, cell-based. An outline of the steps: as §1
In a further experiment the test system is HCT-8. The experiment is described as follows: Cytotoxicity against human HCT8 cells after 96 hrs by SRB assay. Type of experiment: functional, cell-based. An outline of the steps:
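Monolayers in RPMI 1640 with 10% heat-inactivated FBS and penicillin/streptomycin, 37 °C, 5% CO2. Seeded day 0 and exposed 24 h later to serial dilutions (0–30 µM; DMSO or DMF ≤0.5% final) for 96 h. Cells were then fixed with 10% TCA at 4 °C, stained with 0.4% SRB, washed with 1% acetic acid and dissolved in 10 mM Tris, and A570 was read. IC50 from semi-log dose–response curves, ≥3 independent experiments.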

In the next experiment the test system is A-431. Description: Cytotoxicity against human A431 cells after 96 hrs by SRB assay. The format is functional, cell-based. In outline:
as §1

Regarding `COC(=O)[C@@]1(C)CC[C@]2(C)CC[C@]3(C)C(=CC(=O)[C@@H]4[C@@]5(C)CC/C(=N\O)C(C)(C)[C@@H]5CC[C@]43C)[C@@H]2C1`, the IC50 in [1] was 13.56 µmol; with SW-1736, 13 µmol; with MCF7 it was 15.95 µmol; in the experiment on A2780, 6.18 µmol; in the experiment with DLD-1, 10.46 µmol; in the experiment with 8505C it was 17.18 µmol. Also, the IC50 stood at 17.4 µmol in the experiment on A549 [4], 18.34 µmol in experiment [5] and 18.93 µmol in experiment [6]. Besides, the Activity with A549 [2] worked out at 32.43%. Further, the result with A549 [3] was Active.

`CC1(C)C(=O)CC[C@]2(C)[C@H]3C(=O)C=C4[C@@H]5C[C@@](C)(C(=O)O)CC[C@]5(C)CC[C@@]4(C)[C@]3(C)CC[C@@H]12`: the IC50 (in the experiment with HT-29; in [1]; in the experiment with SW-1736; in the experiment with MCF7; in the experiment with HCT-116; with DLD-1) was > 30 µmol throughout. Moreover, the IC50 (in the experiment on HCT-8; with A549 [4]; in the experiment with A-431; in experiment [5]; in [6]) was > 30 µmol in each case.

In the case of `COC(=O)[C@@]1(C)CC[C@]2(C)CC[C@]3(C)C(=CC(=O)[C@@H]4[C@@]5(C)CC[C@H](OC(=O)[C@@H](N)CSCc6ccccc6)C(C)(C)[C@@H]5CC[C@]43C)[C@@H]2C1`, the IC50 was 15.84 µmol in [1]; 15.69 µmol with SW-1736; > 30 µmol in the experiment with DLD-1; 15.45 µmol in the experiment on 8505C; 17.9 µmol in the experiment on A549 [4]; 16.72 µmol in experiment [5]. The molecule further returned an IC50 in [6] of 16.78 µmol. Besides, in the experiment with A549 [2], the Activity came out at 60.64%. The result in the experiment on A549 [3] was Active.

As to `COC(=O)[C@@]1(C)CC[C@]2(C)CC[C@]3(C)C(=CC(=O)[C@@H]4[C@@]5(C)CC[C@H](OC(=O)[C@@H](N)CSSC[C@H](N)C(=O)O[C@H]6CC[C@]7(C)[C@H]8C(=O)C=C9[C@@H]%10C[C@@](C)(C(=O)OC)CC[C@]%10(C)CC[C@@]9(C)[C@]8(C)CC[C@H]7C6(C)C)C(C)(C)[C@@H]5CC[C@]43C)[C@@H]2C1`, the IC50 was 19.07 µmol in experiment [1]; 16.82 µmol with SW-1736; > 30 µmol in the experiment with DLD-1; 15.1 µmol with 8505C; 18.75 µmol with A549 [4]; 22.6 µmol in [5]. Further, the IC50 in experiment [6] worked out at 24.54 µmol. The Activity in the experiment on A549 [2] is listed as 40.91%. The result in the experiment with A549 [3] was Active.

Take `CC1(C)[C@H](O)CC[C@]2(C)[C@H]3C(=O)C=C4[C@@H]5C[C@@](C)(C(=O)O)CC[C@]5(C)CC[C@@]4(C)[C@]3(C)CC[C@@H]12`: the IC50 (in the experiment on HT-29; in experiment [1]; in the experiment on SW-1736; in the experiment on MCF7; in the experiment on HCT-116; with DLD-1) was > 30 µmol in each case. The IC50 (in the experiment with HCT-8; in the experiment on A549 [4]; with A-431; in experiment [5]; in [6]) was > 30 µmol each time.
